# “Also recorded” adds a separate entry of the source. Like-named read-outs stand apart in the source and are kept apart here.
# Experiments:
# [1] = human; cited from earlier work
# URAT1 = settings: cited from earlier work; for URAT1 activity: metabolites of verinurad
# Safety/tolerability = assay type: in vivo, human; settings: for Subjects with an increase from baseline in serum creatinine (sCr): none had sCr ≥1.5 × baseline; for Tolerability: multiple once-daily oral doses, alone or in combination, healthy adult males
# [2] = assay type: in vivo, human; settings: febuxostat 80 mg + verinurad 2.5 mg
# serum urate (sUA) = assay: Serum urate pharmacodynamics; assay type: in vivo, human; settings: for Change in sUA at 24 hours: steady state, 24 hours postdose
# Outline: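 Healthy men were dosed orally once daily, each drug alone for 7 days, and serum was sampled predose to 24 h postdose on days 1, 7, 14 and 21. A central laboratory assayed serum urate. Baseline was the mean of all day −1 values. Maximum percentage change from baseline was taken per subject and averaged per group. A mixed-effects model used treatment as fixed effect, baseline as covariate and subject as random effect.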
# uric acid = assay: Urinary uric acid pharmacodynamics; assay type: in vivo, human; settings: arithmetic mean (95%CI); for AeUR, % Change From baseline / CLUR, % Change From baseline / FEUA, % Change From baseline: day 7 of treatment vs day −1
# major CYPs = settings: ref Ardea Biosciences, Inc., data on file; cited from earlier work
# [3] = assay type: in vivo, human; settings: for Tmax: male, human, plasma, po
# Outline: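 Healthy men (18–65 y, sUA ≥4.5 mg/dL) took oral doses once daily, about 30–35 min after a moderate-fat breakfast. […] Plasma was sampled predose to 24 h on days 7, 14 and 21. Acetonitrile precipitation with deuterated internal standard, then LC/MS/MS (LLOQ 0.100 ng/mL). Log GMRs (90% CI) for single agent vs day 14 came from a mixed-effects model.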
# [4] = assay type: in vivo, human
# Outline: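 Urine was collected as total catch over 0–6, 6–12 and 12–24 h postdose on days 7 (alone), 14 (combination) and 21, under once-daily oral dosing in healthy men. Verinurad was measured by LC/MS/MS, linear 2.00–1000 ng/mL. Ae0-24, fe0-24 and CLR0-24 were derived. Log-transformed parameters were compared as geometric mean ratios with 90% CI using a mixed-effects model (treatment fixed, subject random).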
# [5] = febuxostat 40 mg once daily alone
# [6] = febuxostat 80 mg once daily alone
# [7] = verinurad 2.5 mg once daily alone
# [8] = verinurad 10 mg once daily alone
# [9] = verinurad 2.5 mg combined with febuxostat 80 mg vs alone
# [10] = VERU 2.5 mg once daily, Day 7 of Treatment (0 to 24 Hours)
# [11] = VERU 2.5 mg + FBX 80 mg once daily oral, day 14, geometric mean
# [12] = VERU 2.5 mg + FBX 80 mg once daily oral, day 14, mean (SD)
# [13] = VERU 2.5 mg once daily oral alone, day 7 or 21, geometric mean
# [14] = VERU 2.5 mg once daily oral alone, day 7 or 21, mean (SD)
# [15] = VERU 10 mg + FBX 40 mg once daily oral, day 14, geometric mean
# [16] = VERU 10 mg + FBX 40 mg once daily oral, day 14, mean (SD)
# [17] = VERU 10 mg once daily oral alone, day 7 or 21, geometric mean
# [18] = VERU 10 mg once daily oral alone, day 7 or 21, mean (SD)
smiles,measurement,setting,value
CC(C)(Sc1ccncc1-c1ccc(C#N)c2ccccc12)C(=O)OC1OC(C(=O)O)C(O)C(O)C1O (stereo not shown) [M1],Circulating level in blood relative to verinurad,[1],equimolar to verinurad
same,URAT1 activity,URAT1,devoid of URAT1 activity
CC(C)(Sc1cc[n+]([O-])cc1-c1ccc(C#N)c2ccccc12)C(=O)OC1OC(C(=O)O)C(O)C(O)C1O (stereo not shown) [M8],Circulating level in blood relative to verinurad,[1],equimolar to verinurad
same,URAT1 activity,URAT1,devoid of URAT1 activity
"Cc1nc(-c2ccc(OCC(C)C)c(C#N)c2)sc1C(=O)O [febuxostat, Febuxostat, reference compound]",Subjects with an increase from baseline in serum creatinine (sCr),Safety/tolerability; febuxostat 40 mg,1 subjects
same,Subjects with an increase from baseline in serum creatinine (sCr),Safety/tolerability; febuxostat 80 mg,2 subjects
same,Tolerability,Safety/tolerability,generally well tolerated
same,Effect on Tmax of febuxostat,[2],remained unchanged
same,Maximal reduction in serum urate,serum urate (sUA); [5],49%
same,Mean maximal change from baseline in sUA at steady state,serum urate (sUA); [5],−49.1%
same,Change in sUA at 24 hours,serum urate (sUA); [5],−36.9%
same,Maximal reduction in serum urate,serum urate (sUA); [6],57%
same,Mean maximal change from baseline in sUA at steady state,serum urate (sUA); [6],−57.5%
same,Change in sUA at 24 hours,serum urate (sUA); [6],−45.4%
same,"AeUR, % Change From baseline",uric acid; FBX 40 mg once daily,−64.1%
same,"CLUR, % Change From baseline",uric acid; FBX 40 mg once daily,−34.4 (−45.3 to −23.5) %
same,"FEUA, % Change From baseline",uric acid; FBX 40 mg once daily,−24.5%
same,"AeUR, % Change From baseline",uric acid; FBX 80 mg once daily,−72.4%
same,"CLUR, % Change From baseline",uric acid; FBX 80 mg once daily,−42.0 (−50.8 to −33.2) %
same,"FEUA, % Change From baseline",uric acid; FBX 80 mg once daily,−35.2%
"CC(C)(Sc1ccncc1-c1ccc(C#N)c2ccccc12)C(=O)O [verinurad, Verinurad]",Tolerability,Safety/tolerability,generally well tolerated
same,Subjects with an increase from baseline in serum creatinine (sCr),Safety/tolerability; verinurad 2.5 mg,3 subjects
same,Subjects with mild headache (only AE considered possibly related to verinurad),"Safety/tolerability; verinurad 10 mg-alone group, resolved without treatment",1 subject
same,Subjects with an increase from baseline in serum creatinine (sCr),Safety/tolerability; verinurad 10 mg,2 subjects
same,Potency in inhibiting URAT1,URAT1,high potency
same,Inhibition of the major CYPs,major CYPs,does not inhibit
same,Maximal reduction in serum urate,serum urate (sUA); [7],38%
same,Mean maximal change from baseline in sUA at steady state,serum urate (sUA); [7],−37.8%
same,Change in sUA at 24 hours,serum urate (sUA); [7],−19.9%
same,Maximal reduction in serum urate,serum urate (sUA); [8],56%
same,Mean maximal change from baseline in sUA at steady state,serum urate (sUA); [8],−56.3%
same,Change in sUA at 24 hours,serum urate (sUA); [8],−38.0%
same,Tmax,[3]; 2.5 mg,4 h
same,Tmax,[3]; 10 mg,2.75 h
same,Effect of febuxostat 40 mg on plasma exposure / PK parameters of verinurad 10 mg,"[3]; once-daily co-administration, healthy males",no effect; also recorded: unaffected; also recorded: not influenced
same,Increase in AUC0-24 of verinurad,[3]; [9],33%
same,Increase in Cmax of verinurad,[3]; [9],25%
same,Effect on Tmax of verinurad,[3]; verinurad 2.5 mg in the presence of febuxostat 80 mg,remained unchanged
same,AeUR (amount of uric acid recovered in urine),uric acid; [10],620 (485 to 755) mg
same,FEUA (fractional excretion of uric acid),uric acid; [10],7.55 (6.83 to 8.26) %
same,"AeUR, % Change From baseline",uric acid; VERU 2.5 mg once daily,−21.0%
same,"CLUR, % Change From baseline",uric acid; VERU 2.5 mg once daily,10.7 (−7.92 to 29.3) %
same,"FEUA, % Change From baseline",uric acid; VERU 2.5 mg once daily,17.2%
same,"AeUR, % Change From baseline",uric acid; VERU 10 mg once daily,−17.0%
same,"CLUR, % Change From baseline",uric acid; VERU 10 mg once daily,"65.8 (14.2, 117) %"
same,"FEUA, % Change From baseline",uric acid; VERU 10 mg once daily,105%
same,Ae0-24 of verinurad (excreted unchanged in urine),[4]; [11],30.0 [21.6‐41.6] μg
same,CLR0-24 of verinurad,[4]; [11],14.4 mL/min
same,fe0-24 of verinurad,[4]; [11],1.20%
same,Ae0-24 of verinurad (excreted unchanged in urine),"[4]; VERU 2.5 mg + FBX 80 mg once daily oral, day 14, geometric mean, listed as VERU",30.0 µg
same,Ae0-24 of verinurad (excreted unchanged in urine),[4]; [12],32.3 (12.2) μg
same,CLR0-24 of verinurad,[4]; [12],15.4 (5.97) mL/min
same,fe0-24 of verinurad,[4]; [12],1.29 (0.490) %
same,Ae0-24 of verinurad (excreted unchanged in urine),[4]; [13],21.2 [14.8‐30.5] μg
same,CLR0-24 of verinurad,[4]; [13],13.6 mL/min
same,fe0-24 of verinurad,[4]; [13],0.849%
same,Ae0-24 of verinurad (excreted unchanged in urine),"[4]; VERU 2.5 mg once daily oral alone, day 7 or 21, geometric mean, listed as VERU",21.2 µg
same,Ae0-24 of verinurad (excreted unchanged in urine),[4]; [14],23.3 (10.1) μg
same,CLR0-24 of verinurad,[4]; [14],15.1 (7.29) mL/min
same,fe0-24 of verinurad,[4]; [14],0.932 (0.405) %
same,Ae0-24 of verinurad (excreted unchanged in urine),[4]; [15],97.6 µg
same,CLR0-24 of verinurad,[4]; [15],15.2 mL/min
same,fe0-24 of verinurad,[4]; [15],0.976%
same,Ae0-24 of verinurad (excreted unchanged in urine),[4]; [16],106 (44.2) μg
same,CLR0-24 of verinurad,[4]; [16],16.2 (5.43) mL/min
same,fe0-24 of verinurad,[4]; [16],1.06 (0.442) %
same,Ae0-24 of verinurad (excreted unchanged in urine),[4]; [17],86.8 µg
same,CLR0-24 of verinurad,[4]; [17],12.4 mL/min
same,fe0-24 of verinurad,[4]; [17],0.868%
same,Ae0-24 of verinurad (excreted unchanged in urine),[4]; [18],97.2 (49.7) μg
same,CLR0-24 of verinurad,[4]; [18],13.6 (5.04) mL/min
same,fe0-24 of verinurad,[4]; [18],0.972 (0.497) %
same,Increase in Ae0-24 of verinurad,[4]; verinurad 2.5 mg in the presence of febuxostat 80 mg vs alone,41%

# Source: paper PMC6586034 (Clinical Pharmacology in Drug Development, 2018)
